Our source for the IC50, selectivity ratio and CC50 values is ChEMBL document CHEMBL5260818, “Anti-influenza activity of diazaadamantanes combined with monoterpene moieties” (Bioorg Med Chem Lett, 2017).

Data set [1] deals with Influenza A virus. The data set can be described thus: Antiviral activity against Influenza A virus A A/California/07/09 (H1N1)pdm09. Format: functional, organism-based.
A short description of data set [2]: Selectivity index, ratio of CC50 for cytotoxicity against MDCK cells to IC50 for antiviral activity against Influenza A virus A/Puerto Rico/8/34 (H1N1) infected in MDCK cells assessed as inhibition of viral growth. Format: toxicity, cell-based. The conditions noted are these: dog, read-out: Ratio CC50/IC50. The essentials: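 SI is CC50 (MTT, uninfected MDCK, 48 h) divided by IC50 (hemagglutination titre of progeny virus from MDCK cells infected at moi 0.01 after 1 h compound pre-incubation), both from triplicate concentration series.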

Data set [3] in a line: Cytotoxicity against MDCK cells incubated for 48 hrs by MTT assay. The class given is toxicity, cell-based, Canis lupus familiaris. The settings on record: dog. The essentials:
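Uninfected MDCK cells were exposed to the dissolved compounds for 48 h at 36 °C, 5% CO2. Cells were washed twice with PBS, then given MTT ([…] in PBS) for 1 h. Formazan was dissolved in DMSO and OD read at 535 nm against concentration. Three parallels per concentration, and CC50 was calculated.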

Data set [4] has as its system Influenza A virus. Kind of data set: Antiviral activity against Influenza A virus A/Puerto Rico/8/34 (H1N1) infected in MDCK cells assessed as inhibition of viral growth preincubated with cells for 1 hrs followed by compound addition and measured after 24 hrs by TCD titration based assay. Format: functional, organism-based. The essentials: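 Compounds dissolved in DMSO and diluted in MEM with 1 μg/ml trypsin, then added to MDCK cells for 1 h at 36 °C before infection (moi 0.01). Cultures were kept 24 h at 36 °C, 5% CO2. Supernatant virus progeny was grown in MDCK cells for 48 h, then titred by hemagglutination. Each concentration was run in triplicate, and IC50 was calculated.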

`CC(C)=CCCC(C)CCNC1C2CC3CC(C2)CC1C3` (stereo unspecified) registered a 50% inhibitory concentration (IC50) in the data set on Influenza A virus [1] of 18 µM.

Turning to `CC(C)=CCC/C(C)=C\C1N2CC3(C)CN1CC(C)(C2)C3=O` (stereo unspecified), the selectivity ratio in data set [2] came out at 2. The molecule also had a CC50 at 48 h in data set [3] of 242 µM. Further, in the data set on Influenza A virus [4], the IC50 is > 99 µM.

For the molecule `CC(C)=CCCC(C)CC1N2CC3(C)CN1CC(C)(C2)C3=O` (stereo unspecified), in data set [2], the selectivity ratio is 3. In data set [3], it took 178 µM to reach half-maximal cytotoxicity (CC50 at 48 h). In addition, in the data set with Influenza A virus [4], the IC50 amounted to 66 µM.

Turning to `CC12CN3CC(C)(CN(C1)C3C1=CC(=O)[C@H]3C[C@@H]1C3(C)C)C2=O` (stereo partly specified), in data set [2], the selectivity ratio is 8. The molecule further gave a CC50 at 48 h in data set [3] of 907 µM. For the same molecule, in the data set on Influenza A virus [4], the IC50 is 113 µM.

As for `CC(CCCC(C)(C)O)CC1N2CC3(C)CN1CC(C)(C2)C3=O` (stereo unspecified), in data set [2], the selectivity ratio was found to be 3. Besides, the cytotoxic concentration (CC50) at 48 h in data set [3] is > 904 µM. Further, in the data set with Influenza A virus [4], the half-maximal inhibitory concentration (IC50) amounted to 260 µM.

Take `CC1=CC[C@@H](CC2N3CC4(C)CN2CC(C)(C3)C4=O)C1(C)C` (stereo partly specified): the selectivity ratio in data set [2] is < 2. Moreover, the CC50 at 48 h in data set [3] is 533 µM. Moreover, in the data set with Influenza A virus [4], the IC50 is > 331 µM.

`CC12CN3CN(C1)CC(C)(C3)C2NCC1=CC[C@H]2C[C@@H]1C2(C)C` (stereo partly specified): the selectivity ratio in data set [2] is 3. The CC50 at 48 h in data set [3] stood at 196 µM. For the same molecule, in the data set with Influenza A virus [4], the IC50 was found to be 64 µM.

Consider `CC12CN3CC(C)(CN(C1)C3C1=CC[C@H]3C[C@@H]1C3(C)C)C2=O` (stereo partly specified), for which the CC50 at 48 h in data set [3] is > 1000 µM. In the data set on Influenza A virus [4], the IC50 was > 1000 µM.

`CC(=O)[C@@H]1C[C@H](CC2N3CC4(C)CN2CC(C)(C3)C4=O)C1(C)C` (stereo partly specified): the CC50 at 48 h in data set [3] was > 943 µM. Besides, the IC50 with Influenza A virus [4] was > 943 µM.

`CC12CN3CN(C1)CC(C)(C3)C2N` (stereo unspecified): in data set [2], the selectivity ratio was > 13. In addition, the CC50 at 48 h in data set [3] was > 1820 µM. The 50% inhibitory concentration (IC50) in the data set with Influenza A virus [4] was 143 µM.

On to `CC(CCCC(C)(C)O)CCNC1C2(C)CN3CN(C2)CC1(C)C3` (stereo unspecified), for which the selectivity ratio in data set [2] is 7. In data set [3], this molecule displayed a CC50 at 48 h of 979 µM. Also, the IC50 in the data set with Influenza A virus [4] was 134 µM.

`CC(C)=CCCC(C)CCNC1C2(C)CN3CN(C2)CC1(C)C3` (stereo unspecified): the selectivity ratio in data set [2] was 30. The molecule also gave a CC50 at 48 h in data set [3] of 239 µM. Besides, the IC50 in the data set on Influenza A virus [4] was 8 µM.

Consider `CC(C)=CCC/C(C)=C\CNC1C2(C)CN3CN(C2)CC1(C)C3` (stereo unspecified), for which, in data set [3], the CC50 at 48 h was > 1040 µM. Moreover, the IC50 in the data set with Influenza A virus [4] is > 1040 µM.

`CC(N)C12CC3CC(CC(C3)C1)C2` (stereo unspecified) [RIMANTADINE]: the selectivity ratio in data set [2] worked out at 8. For the same molecule, the IC50 in the data set with Influenza A virus [4] was 42 µM.
